# Source: PubChem BioAssay
# TRPC4 potent: allosterically enhances the mouse TRPC4 cation channel; Q9QUQ5; HEK293 TRPC4beta/mu-opioid, DAMGO EC20, Fluo-4 Ca2+ flux; hits give high values; B-score at 10 µM; 310,000 compounds, 0.42% hits; AID 2227;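 active means B-score of calcium response area above 5 SD of library B-scores, with initial fluorescence ratio within 5 SD of library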
# Target sequence (Q9QUQ5 whole entry, looked up): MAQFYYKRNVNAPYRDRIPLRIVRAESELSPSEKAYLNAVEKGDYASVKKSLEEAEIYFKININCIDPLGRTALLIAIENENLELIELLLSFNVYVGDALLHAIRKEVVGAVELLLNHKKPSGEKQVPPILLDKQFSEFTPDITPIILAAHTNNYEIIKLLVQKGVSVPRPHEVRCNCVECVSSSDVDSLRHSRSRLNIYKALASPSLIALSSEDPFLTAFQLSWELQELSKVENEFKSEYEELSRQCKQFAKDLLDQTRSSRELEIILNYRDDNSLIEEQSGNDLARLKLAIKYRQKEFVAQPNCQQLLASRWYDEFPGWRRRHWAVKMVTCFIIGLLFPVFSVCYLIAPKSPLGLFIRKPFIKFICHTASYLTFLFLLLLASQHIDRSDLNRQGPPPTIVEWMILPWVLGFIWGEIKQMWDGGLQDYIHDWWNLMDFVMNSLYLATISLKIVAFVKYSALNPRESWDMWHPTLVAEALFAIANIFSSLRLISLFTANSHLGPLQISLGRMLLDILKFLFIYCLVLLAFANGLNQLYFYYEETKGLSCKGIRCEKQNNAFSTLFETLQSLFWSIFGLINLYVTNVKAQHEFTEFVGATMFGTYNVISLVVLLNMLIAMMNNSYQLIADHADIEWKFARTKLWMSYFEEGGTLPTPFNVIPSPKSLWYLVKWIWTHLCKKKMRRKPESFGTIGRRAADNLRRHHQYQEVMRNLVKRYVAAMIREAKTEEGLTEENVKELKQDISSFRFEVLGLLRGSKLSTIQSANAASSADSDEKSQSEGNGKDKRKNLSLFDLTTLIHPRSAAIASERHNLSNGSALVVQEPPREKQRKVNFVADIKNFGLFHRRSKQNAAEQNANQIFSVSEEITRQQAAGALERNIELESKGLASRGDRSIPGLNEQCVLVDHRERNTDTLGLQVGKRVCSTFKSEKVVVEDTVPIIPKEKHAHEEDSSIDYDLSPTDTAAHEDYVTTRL
# TRPC4 agonist: activators of mouse TRPC4 channel. B-score at 10 µM. Q9QUQ5. HEK293 TRPC4beta/mu-opioid, Fluo4 calcium fluorescence; hits give high values. 310,000 compounds, 0.49% hits;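 active means B-score above 5 SD of library B-scores, and initial fluorescence ratio not above library mean plus 5 SD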;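 further: positive B-score marks a calcium rise read as TRPC4 activation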
#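 Assay system: HEK293 stable line with TRPC4beta plus mu-opioid receptor; schedule: 45 min room-temperature Fluo4 loading, 110 s read; technique: kinetic Fluo4 calcium fluorescence; evaluation: integrated baseline-normalised fluorescence ratio, converted to per-well B score; controls: buffer (low) and maximal DAMGO (high)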
# TRPC6 activator: activates the mouse TRPC6 cation channel; HEK293-TRPC6 membrane potential dye fluorescence; hits give high values; 310,000 compounds, 0.13% hits; B-score at 10 µM; AID 2550; Q61143;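 active means B-score of the integrated fluorescence ratio above library mean plus 3 SD, and starting fluorescence ratio within library mean plus 5 SD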;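 further: higher score means more depolarization so channel activation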
# TRPC6 inhibitor: mouse TRPC6 channel inhibition; HEK293-TRPC6, membrane potential dye, ACh-evoked depolarization; hits give low values; B-score at 10 µM; 310,000 compounds, 1.1% hits;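 active means B-score under library mean minus 3 SD, initial fluorescence not abnormally high, positive integrated signal ratio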;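 further: B-score derived from integrated fluorescence ratio over the kinetic read; more negative B-score means stronger inhibition of depolarization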
# TRPC4 block: blocks the mouse TRPC4 cation channel; B-score at 10 µM; 300,000 compounds, 0.39% hits; HEK293 TRPC4beta/mu-opioid, DAMGO-evoked Fluo4 calcium flux; hits give low values;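 active means B-score over 3 SD under the library average, no early fluorescence shift, positive overall ratio signal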
#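 test system = HEK293 cells with stable TRPC4beta plus mu-opioid receptor expression | detection = Fluo4 Ca2+ flux fluorescence | read-out = integrated fluorescence ratio relative to baseline, converted to per-well B score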
# TRPC4 spec 2: mouse TRPC4 off-target activity of TRPC6 inhibitors, second screen; shares compounds with TRPC6 inhibitor; HEK293 TRPC4/MOR, membrane potential dye fluorescence; channel activated by saturating DAMGO dose; inhibition, % at 10 µM; 920 compounds, 42% hits;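 active means compounds whose fluorescence signal differed from control wells by over 3 SD, either direction, in both duplicate plates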
# TRPC4 spec: tests whether TRPC6 inhibitors also affect mouse TRPC4. activity change, negative = inhibition, % at 10 µM. AID 2777. 920 compounds, 61% hits. HEK293 TRPC4/mu-opioid, membrane potential fluorescence. shares compounds with TRPC6 inhibitor;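 active means rise or fall in signal beyond 3 SD of buffer-only wells in both replicate plates, either sign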;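 further: integrated kinetic ratio of fluorescence range over baseline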
# HEK293 MPD ctr 2-1: second counter-screen for TRPC6 inhibitors: parental HEK293 cells; shares compounds with TRPC6 inhibitor; parental HEK293 membrane potential dye fluorescence; maximal acetylcholine challenge after compound addition; signal change vs control, % at 10 µM; 920 compounds, 31% hits; AID 2779;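 active means membrane potential signal moving either way by over 3 SD of the maximum-effect control, in both duplicate plates, meaning non-specific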
# HEK293 MPD ctr-1: counter-screen for TRPC6 inhibitors: effect in parental HEK293 cells | parental HEK293 membrane potential dye fluorescence | 920 compounds, 60% hits | membrane potential signal change, % at 10 µM | shares compounds with TRPC6 inhibitor | AID 2780;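 active means membrane potential signal shifting up or down by more than 3 SD of buffer-only wells, on both duplicate plates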
# HEK293 MPD ctr-2: counter-screen for TRPC6 modulators: effect in parental HEK293 cells; shares compounds with TRPC6 inhibitor; membrane potential dye fluorescence; membrane potential signal change, % at 10 µM; 2,400 compounds, 51% hits; AID 488924;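 active means membrane potential signal moves up or down beyond 5 SD from buffer-only wells, on both duplicate plates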
# HEK293 MPD ctr 2-2: second check of TRPC6 modulator effects in parental HEK293 cells. shares compounds with TRPC6 inhibitor. 2,400 compounds, 14% hits. membrane potential dye fluorescence; after compound, maximal acetylcholine stimulation. inhibition, % at 10 µM;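 active means membrane potential signal drops by more than 5 SD from the mean control signal, in both duplicate plates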
# TRPC4 ctr mod: tests whether TRPC6 modulators also affect mouse TRPC4; percent change from control (negative = decrease, positive = increase), % at 10 µM; AID 488927; shares compounds with TRPC6 inhibitor; 2,400 compounds, 69% hits; HEK293 TRPC4/mu-opioid, membrane potential fluorescence;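 active means membrane potential signal moved up or down beyond 5 SD of buffer control wells, in both duplicate plates, actives on both sides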
# TRPC4 ctr inh 2: second check of whether TRPC6 modulators also affect mouse TRPC4 | shares compounds with TRPC6 inhibitor | HEK293 TRPC4/mu-opioid, membrane potential dye fluorescence; stimulated with maximal-effect DAMGO | inhibition, % at 10 µM | 2,400 compounds, 55% hits | AID 488928;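 active means drop in membrane potential signal beyond 5 SD of the control wells in both duplicate plates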;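 further: TRPC4 counter screen for TRPC6 hits run under conditions tuned for TRPC6 not TRPC4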
# TRPC6 block conf: confirmation of mouse TRPC6 inhibitors. shares compounds with TRPC6 inhibitor. 3,300 compounds, 43% hits. inhibition, % at 10 µM. HEK293-TRPC6, membrane potential dye, ACh-evoked depolarization. AID 488960;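 active means fluorescence ratio falls more than 5 SD below the full-stimulation control mean, in both duplicate runs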;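 further: integrated fluorescence ratio of peak minus minimum over baseline after agonist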
# TRPC6 act conf: mouse TRPC6 activator confirmation; 2,800 compounds, 11% hits; HEK293-TRPC6 membrane potential dye fluorescence, FDSS; shares compounds with TRPC6 inhibitor; activation, % at 10 µM;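 active means ratio signal rise beyond 5 SD above unstimulated control wells' mean, seen in both duplicate runs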
# Hits are given with their value; n = inactive; x = no result shown. Rows were chosen to be rich in hits. Some 2.3% of all compounds tested hit in one or more screens of this group.
SMILES,TRPC4 potent,TRPC4 agonist,TRPC6 activator,TRPC6 inhibitor,TRPC4 block,HEK293 MPD ctr-2,HEK293 MPD ctr 2-2,TRPC4 ctr mod,TRPC4 ctr inh 2,TRPC6 block conf,TRPC6 act conf,others
CCOc1ccc(NC(=O)C(NC(=O)C2CCC(C)CC2)C(C)C)cc1 (centres undefined),n,n,n,-5.7,n,n,n,n,n,n,n,
O=C(c1ccc(Cl)cc1)N1N=CCC1(O)c1ccc(Cl)cc1 (centres undefined),n,n,n,n,n,x,x,x,x,x,x,
COC(=O)c1sccc1NC(=O)c1ccccc1F,n,n,n,-6.29,n,n,n,n,n,n,n,
CC(=O)c1cccc(NS(=O)(=O)c2ccc3c(c2)N(C(C)=O)CCO3)c1,n,n,n,n,n,x,x,x,x,x,x,
O=C1S/C(=C/c2ccc(N3CCOCC3)o2)C(=O)N1Cc1c(F)cccc1Cl,n,n,17,n,n,n,n,100%,n,n,n,
O=C(COc1ccc(Cl)cc1)NCc1ccccc1,n,n,n,n,n,x,x,x,x,x,x,
CCCCCCCn1ccc(=N)cc1,n,n,n,n,n,x,x,x,x,x,x,
COc1ccc(OC)c2c(C)cc(NCCN3CCOCC3)nc12,n,n,n,-8.9,n,-276%,70%,-36%,68%,72%,n,
Cc1ccc(-n2nnnc2CNC(=O)c2ccc3c(c2)OCO3)cc1C,n,n,n,-8.09,n,n,95.0%,19.0%,n,79.5%,n,
CNS(=O)(=O)c1cc(-c2nnc(N3CCOCC3)c3ccccc23)ccc1C,n,n,n,n,n,x,x,x,x,x,x,
CCC1(C)Cc2c(sc3[nH]c(=S)[nH]c(=S)c23)CO1 (centres undefined),n,n,n,-8.9,n,x,x,x,x,n,n,TRPC4 spec 2=n;TRPC4 spec=n;HEK293 MPD ctr 2-1=n;HEK293 MPD ctr-1=n
COC(=O)c1ccc(NC(=O)CN2C(=O)CC(C)S(=O)(=O)c3ccccc32)cc1 (centres undefined),n,n,n,n,n,x,x,x,x,x,x,
COCCNC(=S)Nc1ccc2nc(N3CCCC3)cc(C)c2c1,n,n,n,-6.2,n,-135%,82%,-26%,40%,71%,n,
COc1ccccc1NC(=O)CS(=O)(=O)c1cn(CC(=O)N2CCCC2)c2ccccc12,n,n,n,n,n,x,x,x,x,x,x,
CCN(CC)CC(O)COc1ccc2c(c1)c(C(C)=O)c(C)n2-c1ccccc1 (centres undefined),n,n,n,-5.5,n,n,n,n,74%,50%,n,
CN(C)C1(CN=Cc2cc(Cl)cc([N+](=O)[O-])c2O)CCCCC1,n,n,n,n,n,x,x,x,x,x,x,
Cc1cc(N/N=C/c2ccc(O)cc2)c2cccc(C)c2n1,n,n,n,n,n,x,x,x,x,x,x,
O=C(CCc1nc(-c2ccccc2Cl)no1)NC1CCCCC1,n,n,n,n,n,x,x,x,x,x,x,
CCOC(=O)N1CCN(c2ncc(C(F)(F)F)cc2Cl)CC1,n,n,n,n,n,x,x,x,x,x,x,
CC1CCc2nc3sc4c(c3c(N)c2C1)CCCC4 (centres undefined),n,n,n,n,n,x,x,x,x,x,x,
O=C(N1CCCC1)C12CC3CCC(CC(C3)C1)C2,n,n,n,n,n,x,x,x,x,x,x,
Cc1ccc(S(=O)(=O)N(OCc2ccccc2)C(C)C(=O)O)cc1 (centres undefined),n,n,n,n,n,x,x,x,x,x,x,
Cn1c(C(=O)O)c(S(=O)(=O)c2ccc(Cl)cc2)c2ccccc21,n,n,n,n,n,x,x,x,x,x,x,
FC(F)(F)c1cnc(N2CCSCC2)c(Cl)c1,n,n,n,n,n,x,x,x,x,x,x,
O=[N+]([O-])c1ccc(N2CCc3ccccc3C2)cc1,n,n,n,-5.3,n,n,n,n,n,n,n,
SMILES,TRPC4 potent,TRPC4 agonist,TRPC6 activator,TRPC6 inhibitor,TRPC4 block,HEK293 MPD ctr-2,HEK293 MPD ctr 2-2,TRPC4 ctr mod,TRPC4 ctr inh 2,TRPC6 block conf,TRPC6 act conf,others
Cc1ccc(S(=O)(=O)C2CS(=O)(=O)CC2O)cc1 (centres undefined),n,n,n,n,n,x,x,x,x,x,x,
CCn1cnc2cc(NCc3ccc(Br)cc3)ccc21,n,n,n,-5,n,n,n,n,40%,40%,n,
COc1ccc(N2CCN(S(=O)(=O)CCNC(=O)COc3ccccc3C)CC2)cc1,n,n,n,-8.5,n,x,x,x,x,n,n,TRPC4 spec 2=n;TRPC4 spec=-8.9%;HEK293 MPD ctr 2-1=240%;HEK293 MPD ctr-1=n
Cc1cccc(Cl)c1OCCCn1ccnc1,n,n,n,n,n,x,x,x,x,x,x,
O=C(CN1CCOc2ccccc21)N1CCN(c2cccc(Cl)c2)CC1,n,n,n,-5.5,n,n,n,n,36%,n,n,
COc1ccccc1C1CCN(C(=O)c2ccccc2)CC1,n,n,n,n,n,x,x,x,x,x,x,
Cc1c(Cl)cccc1NC(=O)CNCc1ccccc1F,n,n,n,-5.3,n,n,n,18%,n,n,x,
COc1ccc(CC(=O)Oc2ccc(C(C)(C)C)cc2)cc1S(=O)(=O)N1CCOCC1,n,n,n,n,n,x,x,x,x,x,x,
O=C(CC(c1ccccc1)c1cc(Cl)ccc1O)N1CCCC1 (centres undefined),n,n,n,n,n,x,x,x,x,x,x,
OC(C#CCCN1CCCCC1)(c1ccccc1)C1CCCCC1 (centres undefined),n,n,n,-7.45,n,x,x,x,x,75.4%,x,TRPC4 spec 2=n;TRPC4 spec=23.4%;HEK293 MPD ctr 2-1=n;HEK293 MPD ctr-1=14.9%
O=C1C(NS(=O)(=O)c2ccc(Br)cc2)=C(N2CCCCC2)C(=O)c2ccccc21,n,n,n,-6.32,n,n,n,-19.5%,72.5%,n,n,
Cc1ccc(Cl)cc1N1CCN(CC(=O)Nc2ccc(CN3CCCCC3)cc2)CC1,n,n,n,-5.5,n,152%,n,19%,76%,44%,x,
